Converted amounts (≈) assume the structure as drawn. The source made the active and inactive calls. No cut-off for these calls is given here.
Experiments:
[1] = system: Mycobacterium tuberculosis; assay: Antitubercular activity against Mycobacterium tuberculosis H37Rv after 24 hrs by BACTEC radiometric susceptibility assay; type: functional
Summary of the method: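 BACTEC radiometric assay in 7H12 (12B) medium with 14C-palmitic acid as substrate; 14CO2 output read daily as Growth Index (GI) at 37 °C ± 1 °C. H37Rv inoculum grown in 12B vial to GI around 300. Compounds dissolved in DMSO. Control vial held 1:100 diluted bacterial suspension. Reading continued until control GI reached 30 or more. Daily change in GI compared with control to set susceptibility and MIC.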

[2] = system: Mycobacterium tuberculosis; assay: Antitubercular activity against Mycobacterium tuberculosis H37Rv at 50 ug/mL after 24 hrs by BACTEC radiometric susceptibility assay; type: functional, organism-based
[3] = Selectivity index, ratio of CC50 for african green monkey Vero cells to MIC for Mycobacterium tuberculosis H37Rv; type: functional
[4] = Cytotoxicity against african green monkey Vero cells after 24 hrs by resazurin assay; type: cell-based; details: chlorocebus sabaeus
Summary of the method: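 Vero cells (ATCC CCL-81) seeded overnight at 1 × 10⁴–[…] cells/well in RPMI with 10% heat-inactivated FBS, 37 °C, 5% CO2. Exposed in triplicate to serial dilutions, 100 to 1.56 µg/mL. Resazurin (0.1%) added for 4–5 h. Read visually (purple to pink or colourless) and by fluorescence, excitation 530 nm, emission 590 nm.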

[5] = system: Mycobacterium tuberculosis; assay: Antitubercular activity against Mycobacterium tuberculosis H37Rv at 25 ug/mL after 24 hrs by BACTEC radiometric susceptibility assay; type: functional, organism-based
[6] = system: Mycobacterium tuberculosis; assay: Antitubercular activity against Mycobacterium tuberculosis H37Rv infected in mouse J774A.1 cells assessed as growth index at MIC after 8 days by BACTEC radiometric susceptibility assay; type: functional
Summary of the method: (§1)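 J774A.1 murine macrophages infected with H37Rv (grown in 7H9 with BSA, dextrose, catalase, washed in serum-free RPMI) at MOI 1:20 for 6 h, 37 °C, 5% CO2. Seeded in triplicate, 5 × 10⁵ cells/well. Daily medium change with complete RPMI containing compound at 1× or 2× MIC. Cells lysed with 0.05% SDS on day 0 and day 6. Lysates inoculated into BACTEC vials, GI followed over 8 days.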

[7] = system: Mycobacterium tuberculosis; assay: Antitubercular activity against drug-sensitive Mycobacterium tuberculosis 2280 after 24 hrs by BACTEC radiometric susceptibility assay; type: functional; details: Mycobacterium tuberculosis, 2280, 24 h
[8] = system: Mycobacterium tuberculosis; assay: Antitubercular activity against Mycobacterium tuberculosis H37Rv infected in mouse J774A.1 cells assessed as growth index at 2 times MIC after 8 days by BACTEC radiometric susceptibility assay; type: functional; summary of the method: as §1

CC(C)CCO[C@@H]1C=C(CO)C(=O)[C@@H](COC(=O)C(C)(C)C)O1
MIC [1]: 25 µg/mL (≈ 76.1 µM)

CC(=O)OC[C@H]1O[C@H](OC(C)(C)C)C=CC1=O
MIC [1]: 6.25 µg/mL (≈ 25.8 µM)

CCCCCCCCCCO[C@@H]1C=CC(=O)[C@@H](COC(C)=O)O1
MIC [1]: 6.25 µg/mL (≈ 19.1 µM)

CC(C)CCO[C@@H]1C=C[C@H](O)[C@@H](CO)O1
Activity [2]: inactive

CC(C)CO[C@@H]1C=C([C@H](O)c2ccc(C#N)cc2)C(=O)[C@@H](COC(=O)C(C)(C)C)O1
MIC [1]: 6.25 µg/mL (≈ 15 µM)

CCCCCCO[C@@H]1C=CC(=O)[C@@H](COC(=O)C(C)(C)C)O1
Selectivity Index [3]: 0.48
CC50 at 24 h [4]: 4.8 µM
MIC [1]: 3.12 µg/mL (≈ 10 µM)

CC(C)O[C@@H]1C=C(CO)C(=O)[C@@H](COC(=O)C(C)(C)C)O1
MIC [1]: 25 µg/mL (≈ 83.2 µM)

CC(C)CO[C@@H]1C=CC(=O)[C@@H](CO)O1
MIC [1]: 12.5 µg/mL (≈ 62.4 µM)

CC(C)CCO[C@@H]1C=CC(=O)[C@@H](CO)O1
MIC [1]: 6.25 µg/mL (≈ 29.2 µM)

CO[C@@H]1C=C([C@H](O)c2ccc(C#N)cc2)C(=O)[C@@H](COC(=O)C(C)(C)C)O1
MIC [1]: 12.5 µg/mL (≈ 33.5 µM)

CN[C@@H]1[C@H](O[C@H]2[C@H](O[C@H]3[C@H](O)[C@@H](O)[C@H](N=C(N)N)[C@@H](O)[C@@H]3N=C(N)N)O[C@@H](C)[C@]2(O)C=O)O[C@@H](CO)[C@H](O)[C@H]1O [STREPTOMYCIN]
MIC [1]: 6 µg/mL (≈ 10.3 µM)

CC(C)CCO[C@H]1O[C@H](COC(=O)C(C)(C)C)C(=O)[C@@H]2O[C@H]12
MIC [1]: 12.5 µg/mL (≈ 39.8 µM)

CC(C)CO[C@@H]1C=CC(=O)[C@@H](COC(=O)C(C)(C)C)O1
Selectivity Index [3]: 2.56
CC50 at 24 h [4]: 28.2 µM
MIC [1]: 3.12 µg/mL (≈ 11 µM)

CO[C@@H]1C=CC(=O)[C@@H](COC(C)=O)O1
MIC [1]: 6.25 µg/mL (≈ 31.2 µM)

CO[C@@H]1C=CC(=O)[C@@H](COC(=O)C(C)(C)C)O1
MIC [1]: 6.25 µg/mL (≈ 25.8 µM)

CC(C)(C)O[C@@H]1C=CC(=O)[C@@H](CO)O1
MIC [1]: 25 µg/mL (≈ 125 µM)

CC(C)(C)C(=O)OC[C@H]1O[C@H](OCC2CC2)C=CC1=O
Selectivity Index [3]: 6.96
CC50 at 24 h [4]: 77.2 µM
MIC [1]: 3.12 µg/mL (≈ 11.1 µM)

CCCCCCCCCCO[C@@H]1C=C([C@H](O)c2ccc([N+](=O)[O-])cc2)C(=O)[C@@H](COC(C)=O)O1
MIC [1]: 25 µg/mL (≈ 52.4 µM)

CC(=O)OC[C@H]1O[C@H](OCCC(C)C)C=CC1=O
Selectivity Index [3]: 6.6
CC50 at 24 h [4]: 19.8 µM
MIC [1]: 0.78 µg/mL (≈ 3.04 µM)

CC(C)O[C@@H]1C=C([C@H](O)c2ccc(C#N)cc2)C(=O)[C@@H](COC(=O)C(C)(C)C)O1
MIC [1]: 6.25 µg/mL (≈ 15.6 µM)

CC(C)CCO[C@@H]1C=CC(=O)[C@@H](CO[Si](C)(C)C(C)(C)C)O1
MIC [1]: 12.5 µg/mL (≈ 38 µM)

CC(=O)OCC1=C[C@@H](OCCC(C)C)O[C@H](COC(=O)C(C)(C)C)C1=O
Activity [2]: inactive

CCCCCCCCCCO[C@@H]1C=C[C@H](O)[C@@H](CO)O1
Activity [2]: inactive

CCCCCCCCCCO[C@@H]1C=C([C@H](O)c2ccc(C#N)cc2)C(=O)[C@@H](COC(=O)C(C)(C)C)O1
MIC [1]: 12.5 µg/mL (≈ 25 µM)

CCCCCO[C@@H]1C=CC(=O)[C@@H](COC(=O)C(C)(C)C)O1
Selectivity Index [3]: 1.41
CC50 at 24 h [4]: 7.38 µM
MIC [1]: 1.56 µg/mL (≈ 5.23 µM)

COc1ccc(O[C@@H]2C=CC(=O)[C@@H](CO)O2)cc1
Activity [5]: inactive

CC(C)CCO[C@@H]1C=C([C@H](O)c2ccc([N+](=O)[O-])cc2[N+](=O)[O-])C(=O)[C@@H](COC(=O)C(C)(C)C)O1
MIC [1]: 6.25 µg/mL (≈ 12.6 µM)

CC(C)CCO[C@@H]1C=CC(=O)[C@@H](CC#N)O1
MIC [1]: 12.5 µg/mL (≈ 56 µM)

CO[C@H]1/C=C/O[C@@]2(C)Oc3c(C)c(O)c4c(O)c(c(/C=N/N5CCN(C)CC5)c(O)c4c3C2=O)NC(=O)/C(C)=C\C=C\[C@H](C)[C@H](O)[C@@H](C)[C@@H](O)[C@@H](C)[C@H](OC(C)=O)[C@@H]1C [RIFAMPIN]
MIC [1]: 2 µg/mL (≈ 2.43 µM)

CC(C)O[C@@H]1C=CC(=O)[C@@H](COC(=O)C(C)(C)C)O1
Selectivity Index [3]: 1.09
CC50 at 24 h [4]: 12.5 µM
MIC [1]: 3.12 µg/mL (≈ 11.6 µM)

Cc1ccc(S(=O)(=O)OC[C@H]2O[C@H](OC(C)C)C=CC2=O)cc1
Selectivity Index [3]: 1.4
CC50 at 24 h [4]: 13.4 µM
MIC [1]: 3.12 µg/mL (≈ 9.18 µM)

CC(C)CCO[C@@H]1C=CC(=O)[C@@H](COC(=O)C(C)(C)C)O1
Selectivity Index [3]: 13.5
CC50 at 24 h [4]: 36 µM
Growth_index [6]: 10
MIC [1]: 0.78 µg/mL (≈ 2.61 µM)
MIC [7]: 0.78 µg/mL (≈ 2.61 µM)
Growth_index [8]: 10

CC(=O)OC[C@H]1O[C@H](OC(C)C)C=CC1=O
Selectivity Index [3]: 7.6
CC50 at 24 h [4]: 104 µM
MIC [1]: 3.12 µg/mL (≈ 13.7 µM)

CC(C)(C)O[C@@H]1C=CC(=O)[C@@H](COC(=O)C(C)(C)C)O1
MIC [1]: 6.25 µg/mL (≈ 22 µM)

CCCCO[C@@H]1C=CC(=O)[C@@H](COC(=O)C(C)(C)C)O1
Selectivity Index [3]: 3.85
CC50 at 24 h [4]: 42.5 µM
MIC [1]: 3.12 µg/mL (≈ 11 µM)

CC(C)O[C@@H]1C=CC(=O)[C@@H](CO)O1
MIC [1]: 25 µg/mL (≈ 134 µM)

O=C1C=C[C@@H](OCC2CC2)O[C@@H]1CO
MIC [1]: 25 µg/mL (≈ 126 µM)

CCCCCCCCCCO[C@@H]1C=CC(=O)[C@@H](CO)O1
MIC [1]: 12.5 µg/mL (≈ 44 µM)

CO[C@@H]1C=CC(=O)[C@@H](CO)O1
MIC [1]: 25 µg/mL (≈ 158 µM)

COc1ccc(O[C@@H]2C=CC(=O)[C@@H](COC(=O)C(C)(C)C)O2)cc1
MIC [1]: 6.25 µg/mL (≈ 18.7 µM)

CC(=O)OC[C@H]1O[C@H](OCCC(C)C)C=C([C@H](O)c2ccc([N+](=O)[O-])cc2)C1=O
Selectivity Index [3]: 1.8
CC50 at 24 h [4]: 14.3 µM
MIC [1]: 3.12 µg/mL (≈ 7.67 µM)

Cc1ccc(S(=O)(=O)OC[C@H]2O[C@H](OC(C)C)C=C([C@H](O)c3ccc([N+](=O)[O-])cc3)C2=O)cc1
MIC [1]: 6.25 µg/mL (≈ 12.7 µM)

CC(=O)OC[C@H]1O[C@H](OCCC(C)C)C=C([C@H](O)c2ccc([N+](=O)[O-])cc2[N+](=O)[O-])C1=O
MIC [1]: 6.25 µg/mL (≈ 13.8 µM)

CC(C)CCO[C@@H]1C=C([C@H](O)c2ccc(C#N)cc2)C(=O)[C@@H](COC(=O)C(C)(C)C)O1
MIC [1]: 6.25 µg/mL (≈ 14.6 µM)

CCCCCCCCCCO[C@@H]1C=CC(=O)[C@@H](COC(=O)C(C)(C)C)O1
MIC [1]: 12.5 µg/mL (≈ 33.9 µM)
